System: MS2 coat protein
Test: apparent Kd, MS2 coat protein; higher = weaker binding; RNA-MaP array; FMN 200 µM where present
Outline: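 Stalled E. coli RNA polymerase transcribed the designs on Illumina sequencing-chip clusters. SNAP-549-labelled MS2 coat protein was titrated from 0.7 or 1.5 nM, doubling to 3 µM, without and then with constant ligand, in 100 mM Tris-HCl pH 7.5, 80 mM KCl, 4 mM MgCl2, BSA, DTT, yeast tRNA and Tween-20. Per-cluster binding curves were fitted to green signal normalised to red-channel RNA signal and control-cluster median Fmax. The apparent Kd is the median of the filtered fits.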

[1] = designed as: OFF switch for flavin mononucleotide, no ligand
[2] = ligand present: flavin mononucleotide, designed as: OFF switch for flavin mononucleotide
[3] = designed as: ON switch for flavin mononucleotide, no ligand
[4] = ligand present: flavin mononucleotide, designed as: ON switch for flavin mononucleotide

Sequence	apparent Kd [1]	apparent Kd [2]	apparent Kd [3]	apparent Kd [4]
CUCGGACAUGAGGAUCACCCAUGUGAGGAUAUGAUGCGAUCGUCGAAAGACGAUAGCAUCAGAAGGUACAAAUG	52 nM	42.9 nM	–	–
GCACUUAUAUUUGAACCGAUUCGAACAUGAGGAUCACCCAUGUAGGAUAUGCUAAAAGUUGUGAUGCAGAAGGACAUUAAGUGC	5.44 nM	6.74 nM	–	–
AUAGCAACAUGAGGAUCACCCAUGUAGGAUAUCGCUAUUGUAAUCAUGAAACAUGAUUACAAUAGCGAGAAGGACAUAUGCUAA	7.84 nM	10.2 nM	–	–
UGAAUCUAGUAAGGAUAUACACGAGAUACAAGUGUAGAAGGUACUUACAUGAGGAUCACCCAUGUAUACAUGGAUAAUAGAUAU	–	–	291 nM	182 nM
UUAAAUCAUGUAGGAUAUGCAUGGCGAAGCUACGCAGAAGGACAUGAGGAUCACCCAUGUUAUAGCUACCCGUUACGGUGGCAA	89.1 nM	239 nM	–	–
CCAGCGUAUGUGAGGAUAUGCUGGUCCUUGGAUCAGCAGAAGGCACAUGAGGAUCACCCAUGUGGUGUCGUUGG	303 nM	37 nM	–	–
GGAUCGAGUGUGAGGAUAUGCUGGUCCUUGGAUCAGCAGAAGGCACAUGAGGAUCACCCAUGUCCAAGCGGUCC	152 nM	701 nM	–	–
AUUUAGAGAGGAUAUAUAAAGUGAAACAUGAGGAUCACCCAUGUAAUUUUAUGGAUGUAAAUAGAAGGCUCAUUUU	38.2 nM	29.4 nM	–	–
AUCGUGUUAGGAUAUGCAUGUCGCUGGGUAGCUAGCGAUAGGCAGAAGGAACAUGAGGAUCACCCAUGUUCGGG	158 nM	78 nM	–	–
GUAGCUAUCGGAGGAUAUUCAUACCGGAAACGGACAUGAGGAUCACCCAUGUGGCGAAAGCCUUGGGAGAAGGCCGAUCGCUAC	–	–	239 nM	8.45 nM
CCUCCACAUGAGGAUCACCCAUGUCAGGAUAUCGUGUGUUUUUUUUCGGCCGCGCGUGCGAGAAGGGACGUCUU	19.5 nM	19.8 nM	–	–
GGUUAAUAUCGAGGAUAUGUCUAGACACAUGAGGAUCACCCAUGUAUGUGUAUAGAAGGCGAUAUUAACAGCAUGUUACAUGCU	–	–	40.8 nM	16 nM
AAAUAGACAGGAUAUGCAUGAAAAUUAAAAAAAAAAAAAAAACAUGAGGAUCACCCAUGUAGAAGGGUCAAAAA	107 nM	99.5 nM	–	–
CUGUUACAUGAGGAUCACCCAUGUGAGGAUAUGGUUCGGUACUGUCCUGUCGCGUACUCCAGAAGGCACGUGUC	29.4 nM	29.9 nM	–	–
UCUUGACAUGAGGAUCACCCAUGUCAGGAUAUAGUAGGACAAAUAAAUAAAAGUUCUACUAGAAGGGACGUGGG	20.4 nM	26.7 nM	–	–
CAUGUCUGAGGAUAUCGUUUUUUGUACAUGAGGAUCACCCAUGUCCUAUUUUUUAUAUUACGAGAAGGCAGUGGAU	36.4 nM	22.2 nM	–	–
AGCUACGUUUCGUAGCAGUGUCAUCGAGAAGGCCUUAAAACAUGAGGAUCACCCAUGUAUGCAUGGGAGGAUAUCGAUGAUACA	–	–	31.7 nM	6.98 nM
UGUCCAUAGCAGAAGGCAUGUCAAAAGACAUGAGGAUCACCCAUGUAAACAUGAGGAUAUGCUAUGGACUAAGAGCGAAAGCUC	8.57 nM	5.66 nM	–	–
AAUGCCGUAGGAUAUAUAUGGCAGAUCGCACGUCCUGAAAGACAUGAGGAUCACCCAUGUAGAAGGGCGGAAAC	14.7 nM	17 nM	–	–
UUCAAAUUCGUAGGAUAUGUAUAUAUUUUCUACAUGAGGAUCACCCAUGUUACCAUUUUUUAUUGACAGAAGGACGUAAUCUAA	–	–	34.6 nM	13.8 nM
GUAUUUAGAUAAGGAUAUAAGUCUAGGACAUGAGGAUCACCCAUGUGUGUCUUAGAAGGUAUUUGGGUAAUACUGUUACAGUAA	–	–	150 nM	99.5 nM
GCGAUGAUCGAGAAGGCCACUACAUGAGGAUCACCCAUGUCGUGGUGUAUUGGAGGAUAUCGAUCGGCGUCUUAUGAGGAUAUA	5.17 nM	5.65 nM	–	–
CAUCCACAUGAGGAUCACCCAUGUCAGGAUAUCUAUCAUAGCAUCGAAAGAUGCGGGUAGAGAAGGGACAAACC	12.9 nM	20.2 nM	–	–
AUCCUGCGAGGAUAUACAUAGUUUUGUUUGUUUUGUCUCAAACAUGAGGAUCACCCAUGUAGAAGGUGCGUCAC	155 nM	130 nM	–	–

Sequence	apparent Kd [1]	apparent Kd [2]	apparent Kd [3]	apparent Kd [4]
AUAUUGUGAGGAUAUCCAAUAUAUGACAUGAGGAUCACCCAUGUUUCCACUCGUACCUCCGGAGAAGGCACUUAUA	24.3 nM	22.8 nM	–	–
GUGGCGACUGAGAAGGUACGCAUAAAAGAGAAGUAAGGAUAUCAGUCACAUGAGGAUCACCCAUGUGUUGGAAAGAUCCUUAAA	10.4 nM	37.9 nM	–	–
UGAUCACAUGAGGAUCACCCAUGUCAGGAUAUCUACAUUGAAGCUGCGGCUUCAAUGUAGAGAAGGGAUAUAAU	99 nM	229 nM	–	–
AUGCUAGUGUGAGGAUAUUAUUGACAUGAGGAUCACCCAUGUGUGAGUCCAACAUGAGCUACAGUUAAGAAGGUACAUUAGCAU	45.5 nM	38.1 nM	–	–
GUAUAUAGUGUGAGGAUAUGCUGGUCCUUGGAUCAGCAGAAGGCACAUGAGGAUCACCCAUGUAGUUUAUUAUG	19.7 nM	78 nM	–	–
GUAUGUAAGGAGAAGGGCUACUGGUUGAAACCUGCGGCCUCUGGAACAUGAGGAUCACCCAUGUAGCAGGAUAUCCUUGCGUGA	222 nM	22.9 nM	–	–
UUCAGCUUGACAGGAUAUACAUCACUGCGAAAGCAGUGUAUCUUAAUAACAUGAGGAUCACCCAUGUAGAAGGGUCGAGCUGAA	18.4 nM	32.7 nM	–	–
UUCAUGUAAGGAUAUGCGGGCGGGCGCGUUUGUGUUUGUUUGUAGAAGGUACAUGAGGAUCACCCAUGUACUGG	22 nM	68.2 nM	–	–
GGGAGUGGAGGGAAUAACAUGAGGAUCACCCAUGUAUGGGAGAGAAGGCAGAUUGGAGGGCGAUCUGAGGAUAUUUAGACUCUU	–	–	13.1 nM	10.7 nM
UAUUGAUAAUAUUUUAACAUGAGGAUCACCCAUGUCGCUAGACAGGAUAUAUUUUAUUUGUUUAAGUAGAAGGGUCGUAGAUUU	–	–	200 nM	152 nM
GCAGUGCCAGCGGUACUGCCUCUAGCAGAAGGGUGACGAGACAUGAGGAUCACCCAUGUAGAGACACAGGAUAUGCACCAGCUU	–	–	142 nM	8.26 nM
GCUCAGUAAGGAUAUUAAUGGCACUGUUAUUCAGCGCCAGCUGAGAAGGUACAUGAGGAUCACCCAUGUGGUGA	228 nM	135 nM	–	–
UCUGGUCGAGGAUAUACAUGAGGAUCACCCAUGUUGAUCAAGCGACUUCGGUCGCAAUGUAGAAGGCGACCAGA	627 nM	182 nM	–	–
UGUUGUAUUACAGGAUAUCUAUGAUUUUAAUUUAGAGAAGGGUAUUCACAUGAGGAUCACCCAUGUAUAUACGAGGAAGUUGUG	–	–	51.2 nM	58.9 nM
CCGGAAUCCUAGGAUAUGCUAGACGAUAGUCUAGCAGAAGGAGGAACAUGAGGAUCACCCAUGUGUCCUACCGG	17.2 nM	22.1 nM	–	–
AAGUCGACGGUGAGGAUAUCGGUUGAACGACAGAUCGAGAAGGCACAUGAGGAUCACCCAUGUGGGUAACGUCG	19.3 nM	31.8 nM	–	–
ACCAAUGGAGGAUAUACAUGAGGAUCACCCAUGUUUAUCCUACAUAGGUGAAAAACAUGUAGAAGGCCAUUGGA	14.8 nM	13.2 nM	–	–
UUAUUAUAUGUAGGAUAUGCAUAUUAUCAUUGUGCAGAAGGACAUGAGGAUCACCCAUGUAUAUUAUUAUUAUAUAUUAUAUAU	17.5 nM	18.5 nM	–	–
CUAUAGAUAUCAGGAUAUCUAUUUCCUACAUGAGGAUCACCCAUGUAGAUGAUCACCCAUGUAAAGGAGAAGGGAUAUCUAUAG	–	–	361 nM	169 nM
GGACAUCCCACAGGAUAUGCUGGACUUUGUCCAGCAGAAGGGUGAAGAACAUGAGGAUCACCCAUGUGGAUGUCCAUAUUUAAU	–	–	1440 nM	95.4 nM
GCAGGACAUGAGGAUCACCCAUGUUCAAAAUAUUGAGGAUAUGGAUACGGUAUAUCCGAACCAGAAGGCAACCUGC	–	–	20.5 nM	17.1 nM
UUUUACGUUUCGUAGCAGUGUCAUCGAGAAGGCCCUGACAUGAGGAUCACCCAUGUUGUUACAUGGGAGGAUAUCGAUGAUAAA	–	–	15.9 nM	5.75 nM
GAGCUGUGAGGAUAUAAACCUGUGGGCUCAACCUAGCGGGUUUAGAAGGCACAUGAGGAUCACCCAUGUCCCAA	26 nM	262 nM	–	–
AAGGAGUAAGGAUAUGCUGCUCGUCACUUGCGUGAUGAGUAGCAGAAGGUACAUGAGGAUCACCCAUGUAAAGA	27.4 nM	20.1 nM	–	–

Source: the EternaBench riboswitch data
